This passage reports inhibition and IC50 results from ChEMBL document CHEMBL1909580, “Branched-chain C-cyano pyranonucleosides: synthesis of 3'-C-cyano & 3'-C-cyano-3'-deoxy pyrimidine pyranonucleosides as novel cytotoxic agents” (Eur J Med Chem, 2011).

For experiment [1], the system named is Respiratory syncytial virus. Nature of the experiment: Antiviral activity against RSV infected in human HeLa cells assessed as inhibition of virus-induced cytopathicity at 100 uM. Format: functional, organism-based. The essentials:
(§1)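 Confluent cell monolayers in microtiter plates were inoculated with 100 CCID50 of virus in the presence of varying test concentrations. 1 CCID50 is the virus dose infecting 50% of cultures. Cytopathicity was scored once it was complete in untreated virus-infected controls.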

For a further experiment, the system named is L1210. The experiment can be described thus: Cytostatic activity against mouse L1210 cells. Type of experiment: functional, cell-based. The essentials: (§2)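 Cell proliferation was measured with the test agents present. IC50 is the concentration giving 50% inhibition of proliferation, given as the mean ± S.D. of 2–3 independent experiments.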
In experiment [2] the test system is Influenza A virus. Nature of the experiment: Antiviral activity against influenza A virus H3N2 infected in MDCK cells assessed as inhibition of virus-induced cytopathicity at 100 uM. Type of experiment: functional, organism-based. The method, boiled down: (§3)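 Confluent cell monolayers were infected with 100 CCID50 of virus (1 CCID50 infects 50% of cultures) in the presence of varying concentrations of test compound. Virus-induced cytopathicity was scored once it was complete in the untreated infected controls.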
(Protection from cytopathic effect is a common read-out in antiviral testing.)

The subject of the next experiment is CCRF-CEM. The experiment can be described thus: Cytostatic activity against human CEM cells. Type of experiment: functional, cell-based. The essentials:
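Uninfected CEM cells were run in parallel with the HIV assay for 4 days at 37 °C. IC50 is the concentration inhibiting cell proliferation by 50%, given as the mean ± S.D. of 2–3 independent experiments.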

For a further experiment, the system named is Human alphaherpesvirus 2. The experiment can be described thus: Antiviral activity against HSV2 infected in human HEL cells assessed as inhibition of virus-induced cytopathicity at 100 uM. Format: functional, organism-based. The method, boiled down:
as §1

Experiment [3] deals with Coxsackievirus B4. The experiment can be described thus: Antiviral activity against Coxsackievirus B4 infected in human HeLa cells assessed as inhibition of virus-induced cytopathicity at 100 uM. Format: functional, organism-based. The method, boiled down: as §1
The next experiment deals with Vaccinia virus. The experiment can be described thus: Antiviral activity against Vaccinia virus infected in human HEL cells assessed as inhibition of virus-induced cytopathicity at 100 uM. Format: functional, organism-based. To be noted: Orthopoxvirus vaccinia. The essentials: as §3
The subject of experiment [4] is Coxsackievirus B4. The experiment can be described thus: Antiviral activity against Coxsackievirus B4 infected in african green monkey Vero cells assessed as inhibition of virus-induced cytopathicity at 100 uM. Type of experiment: functional, organism-based. The essentials: as §1
Experiment [5] concerns Human immunodeficiency virus 2. The experiment can be described thus: Antiviral activity against HIV-2 ROD infected in CEM cells assessed as inhibition of virus-induced cytopathicity at 100 uM. Format: functional, organism-based. To be noted: ISOLATE ROD, CCRF-CEM. The essentials:
(§4)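 Virus stocks were titrated in CEM cells as CCID50. CEM cells at ~3 × 10^5 cells/ml were infected with ~100 CCID50 and immediately added to wells holding various test concentrations. After 4 days at 37 °C, giant cell formation was scored microscopically.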

A further experiment has as its system Human alphaherpesvirus 1. The experiment can be described thus: Antiviral activity against HSV1 infected in human HEL cells assessed as inhibition of virus-induced cytopathicity at 100 uM. Type of experiment: functional, organism-based. The method, boiled down:
as §1

Another experiment has as its system HeLa. Nature of the experiment: Cytostatic activity against human HeLa cells. Type of experiment: functional, cell-based. The essentials: as §2
The test system of experiment [6] is Influenza A virus. Nature of the experiment: Antiviral activity against influenza A virus H1N1 infected in MDCK cells assessed as inhibition of virus-induced cytopathicity at 100 uM. Type of experiment: functional, organism-based. The method, boiled down: as §3
The subject of experiment [7] is Vesicular stomatitis virus. Nature of the experiment: Antiviral activity against VSV infected in human HEL cells assessed as inhibition of virus-induced cytopathicity at 100 uM. Format: functional, organism-based. The essentials: as §3
Another experiment concerns Influenza B virus. Nature of the experiment: Antiviral activity against influenza B virus infected in MDCK cells assessed as inhibition of virus-induced cytopathicity at 100 uM. Format: functional, organism-based. The method, boiled down: as §3
Experiment [8] concerns Vesicular stomatitis virus. Nature of the experiment: Antiviral activity against VSV infected in human HeLa cells assessed as inhibition of virus-induced cytopathicity at 100 uM. Type of experiment: functional, organism-based. The method, boiled down:
as §3

A further experiment has as its system Human respirovirus 3. The experiment can be described thus: Antiviral activity against Parainfluenza 3 virus infected in african green monkey Vero cells assessed as inhibition of virus-induced cytopathicity at 100 uM. Type of experiment: functional, organism-based. The method, boiled down: as §1
Experiment [9] deals with Mammalian orthoreovirus 1. Nature of the experiment: Antiviral activity against Reovirus1 infected in african green monkey Vero cells assessed as inhibition of virus-induced cytopathicity at 100 uM. Format: functional, organism-based. The method, boiled down:
as §1

Another experiment deals with Punta Toro virus. Nature of the experiment: Antiviral activity against Punta Toro virus infected in african green monkey Vero cells assessed as inhibition of virus-induced cytopathicity at 100 uM. Format: functional, organism-based. The essentials:
as §1

Another experiment has as its system Feline coronavirus. The experiment can be described thus: Antiviral activity against Feline coronavirus infected in feline CRFK cells assessed as inhibition of virus-induced cytopathicity at 100 uM. Format: functional, organism-based. The method, boiled down:
as §1

In a further experiment the test system is Felid alphaherpesvirus 1. The experiment can be described thus: Antiviral activity against Feline herpesvirus infected in […] cells assessed as inhibition of virus-induced cytopathicity at 100 uM. Format: functional, organism-based.
Experiment [10] concerns Human immunodeficiency virus 1. Nature of the experiment: Antiviral activity against HIV1 3B infected in CEM cells assessed as inhibition of virus-induced cytopathicity at 100 uM. Format: functional, organism-based. Particulars: CCRF-CEM. The method, boiled down:
as §4

Calls of active or inactive are those of the source. The calls are words filed in the database; no cut-off is given here. Where only a bound is given, the exact number is not on record here.

`N#C[C@]1(O)[C@H](O)[C@@H](CO)O[C@@H](n2ccc(O)nc2=O)[C@@H]1O`: the inhibition entry (in experiment [1]; with Influenza A virus [2]; with Human alphaherpesvirus 2; in the experiment on Coxsackievirus B4 [3]; in the experiment with Vaccinia virus; in the experiment with Coxsackievirus B4 [4]) was “inactive” throughout. Moreover, the inhibition result (in experiment [5]; in the experiment on Human alphaherpesvirus 1; in the experiment with Influenza A virus [6]; in experiment [7]; in the experiment on Influenza B virus; in [8]) was “inactive” each time. In addition, the inhibition result (in the experiment with Human respirovirus 3; in experiment [9]; in the experiment with Punta Toro virus; in the experiment with Feline coronavirus; in the experiment on Felid alphaherpesvirus 1; in experiment [10]) was “inactive” throughout. Also, the IC50 (in general, the concentration at which inhibition is half-maximal) was 417 µM in the experiment on L1210, over 500 µM with CCRF-CEM and over 500 µM in the experiment on HeLa.
